Columns and labels:
Assay type in all cases: functional
[1] = system: Aspergillus fumigatus; assay: Antimicrobial activity against Aspergillus fumigatus isolate 41 by CLSI M38-A2 broth microdilution method
Summary of the method: (§1)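 CLSI M38-A2 broth microdilution with posaconazole. MIC taken as the lowest concentration with no visible growth at 48 h. C. parapsilosis ATCC 22019 and C. krusei ATCC 6258 were included as QC strains in every run.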

[2] = system: Aspergillus fumigatus; assay: Antimicrobial activity against Aspergillus fumigatus isolate 42 by CLSI M38-A2 broth microdilution method; summary of the method: as §1
[3] = system: Aspergillus fumigatus; assay: Antimicrobial activity against Aspergillus fumigatus isolate 46 by CLSI M38-A2 broth microdilution method
[4] = system: Aspergillus fumigatus; assay: Antimicrobial activity against Aspergillus fumigatus isolate 47 by CLSI M38-A2 broth microdilution method
[5] = system: Aspergillus fumigatus; assay: Antimicrobial activity against Aspergillus fumigatus isolate 45 by oxygen consumption method
[6] = system: Aspergillus fumigatus; assay: Antimicrobial activity against Aspergillus fumigatus isolate 46 by oxygen consumption method
[7] = system: Aspergillus fumigatus; assay: Antimicrobial activity against Aspergillus fumigatus isolate 7 after 24 hrs by Etest; conditions: isolate 7, 24 h
[8] = system: Aspergillus fumigatus; assay: Antimicrobial activity against Aspergillus fumigatus isolate 17 after 24 hrs by Etest; conditions: isolate 17, 24 h
Summary of the method: (§2)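 Posaconazole Etest strips placed on RPMI 1640 agar with 2% glucose, pH 7.0, and run per the strip maker's instructions. Incubation at 35°C, with the MIC read at 24 h and at 48 h.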

[9] = system: Aspergillus fumigatus; assay: Antimicrobial activity against Aspergillus fumigatus isolate 22 after 24 hrs by Etest; conditions: isolate 22, 24 h
Summary of the method: (§3)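 Etest strips on RPMI 1640 agar with 2% glucose, pH 7.0, run per manufacturer's instructions. Incubated at 35°C; MIC read at 24 h.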

[10] = system: Aspergillus fumigatus; assay: Antimicrobial activity against Aspergillus fumigatus isolate 24 after 24 hrs by Etest; conditions: isolate 24, 24 h; summary of the method: as §3
[11] = system: Aspergillus fumigatus; assay: Antimicrobial activity against Aspergillus fumigatus isolate 27 after 24 hrs by Etest; conditions: isolate 27, 24 h; summary of the method: as §3
[12] = system: Aspergillus fumigatus; assay: Antimicrobial activity against Aspergillus fumigatus isolate 30 after 24 hrs by Etest; conditions: isolate 30, 24 h; summary of the method: as §3
[13] = system: Aspergillus fumigatus; assay: Antimicrobial activity against Aspergillus fumigatus isolate 32 after 24 hrs by Etest; conditions: isolate 32, 24 h
Summary of the method: (§4)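 Posaconazole Etest strips on RPMI 1640 agar with 2% glucose, pH 7.0, run per the strip maker's instructions. Incubated at 35°C. MIC read at 24 h and at 48 h, matching the time in each line.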

[14] = system: Aspergillus fumigatus; assay: Antimicrobial activity against Aspergillus fumigatus isolate 35 after 24 hrs by Etest; conditions: isolate 35, 24 h; summary of the method: as §4
[15] = system: Aspergillus fumigatus; assay: Antimicrobial activity against Aspergillus fumigatus isolate 42 after 24 hrs by Etest; conditions: isolate 42, 24 h; summary of the method: as §4
[16] = system: Aspergillus fumigatus; assay: Antimicrobial activity against Aspergillus fumigatus isolate 43 after 24 hrs by Etest; conditions: isolate 43, 24 h; summary of the method: as §4
[17] = system: Aspergillus fumigatus; assay: Antimicrobial activity against Aspergillus fumigatus isolate 44 after 24 hrs by Etest; conditions: isolate 44, 24 h
[18] = system: Aspergillus fumigatus; assay: Antimicrobial activity against Aspergillus fumigatus isolate 48 after 24 hrs by Etest; conditions: isolate 48, 24 h
[19] = system: Aspergillus fumigatus; assay: Antimicrobial activity against Aspergillus fumigatus isolate 49 after 24 hrs by Etest; conditions: isolate 49, 24 h
[20] = system: Aspergillus fumigatus; assay: Antimicrobial activity against Aspergillus fumigatus isolate 1 after 48 hrs by Etest; conditions: isolate 1, 48 h; summary of the method: as §2
[21] = system: Aspergillus fumigatus; assay: Antimicrobial activity against Aspergillus fumigatus isolate 8 after 48 hrs by Etest; conditions: isolate 8, 48 h
[22] = system: Aspergillus fumigatus; assay: Antimicrobial activity against Aspergillus fumigatus isolate 10 after 48 hrs by Etest; conditions: isolate 10, 48 h; summary of the method: as §2
[23] = system: Aspergillus fumigatus; assay: Antimicrobial activity against Aspergillus fumigatus isolate 12 after 48 hrs by Etest; conditions: isolate 12, 48 h; summary of the method: as §2
[24] = system: Aspergillus fumigatus; assay: Antimicrobial activity against Aspergillus fumigatus isolate 14 after 48 hrs by Etest; conditions: isolate 14, 48 h; summary of the method: as §2
[25] = system: Aspergillus fumigatus; assay: Antimicrobial activity against Aspergillus fumigatus isolate 21 after 48 hrs by Etest; conditions: isolate 21, 48 h
Summary of the method: (§5)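 Etest strips on RPMI 1640 agar with 2% glucose, pH 7.0, run per manufacturer's instructions. Incubated at 35°C; MIC read at 48 h.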

[26] = system: Aspergillus fumigatus; assay: Antimicrobial activity against Aspergillus fumigatus isolate 29 after 48 hrs by Etest; conditions: isolate 29, 48 h; summary of the method: as §5
[27] = system: Aspergillus fumigatus; assay: Antimicrobial activity against Aspergillus fumigatus isolate 30 after 48 hrs by Etest; conditions: isolate 30, 48 h; summary of the method: as §5
[28] = system: Aspergillus fumigatus; assay: Antimicrobial activity against Aspergillus fumigatus isolate 31 after 48 hrs by Etest; conditions: isolate 31, 48 h; summary of the method: as §5
[29] = system: Aspergillus fumigatus; assay: Antimicrobial activity against Aspergillus fumigatus isolate 47 after 48 hrs by Etest; conditions: isolate 47, 48 h
[30] = system: Aspergillus fumigatus; assay: Antimicrobial activity against Aspergillus fumigatus isolate 6 by oxygen consumption method
[31] = system: Aspergillus fumigatus; assay: Antimicrobial activity against Aspergillus fumigatus isolate 8 by oxygen consumption method
[32] = system: Aspergillus fumigatus; assay: Antimicrobial activity against Aspergillus fumigatus isolate 16 by oxygen consumption method
Summary of the method: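 Conidial suspension in RPMI 1640 broth with posaconazole at 0.25 and 2 μg/ml. Tubes agitated 12 h at 37°C in a biological oxygen monitor. Available oxygen was monitored continuously, and the MIC was assigned from the oxygen quantification.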

[33] = system: Aspergillus fumigatus; assay: Antimicrobial activity against Aspergillus fumigatus isolate 20 by oxygen consumption method
Summary of the method: (§6)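 Conidial suspension in RPMI 1640 broth, 1.5 ml, with two drug concentrations (0.25 and 2 μg/ml). Tubes agitated 12 h at 37°C in a biological oxygen monitor. Available oxygen monitored continuously and quantified to assign the MIC.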

[34] = system: Aspergillus fumigatus; assay: Antimicrobial activity against Aspergillus fumigatus isolate 25 by oxygen consumption method; summary of the method: as §6
[35] = system: Aspergillus fumigatus; assay: Antimicrobial activity against Aspergillus fumigatus isolate 30 by oxygen consumption method; summary of the method: as §6
[36] = system: Aspergillus fumigatus; assay: Antimicrobial activity against Aspergillus fumigatus isolate 32 by oxygen consumption method
Summary of the method: (§7)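 Conidial suspension in RPMI 1640 broth, tested at two posaconazole levels (0.25 and 2 μg/ml). Agitated for 12 h at 37°C in a biological oxygen monitor. MIC derived from continuous monitoring and quantification of the available oxygen.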

[37] = system: Aspergillus fumigatus; assay: Antimicrobial activity against Aspergillus fumigatus isolate 39 by oxygen consumption method; summary of the method: as §7
[38] = system: Aspergillus fumigatus; assay: Antimicrobial activity against Aspergillus fumigatus isolate 41 by oxygen consumption method; summary of the method: as §7
[39] = system: Aspergillus fumigatus; assay: Antimicrobial activity against Aspergillus fumigatus isolate 43 by oxygen consumption method
[40] = system: Aspergillus fumigatus; assay: Antimicrobial activity against Aspergillus fumigatus isolate 1 by CLSI M38-A2 broth microdilution method
Summary of the method: (§8)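 Posaconazole broth microdilution follows CLSI M38-A2. The MIC is the lowest concentration with no visible growth at 48 h. Candida parapsilosis ATCC 22019 and Candida krusei ATCC 6258 were included as QC strains in every run.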

[41] = system: Aspergillus fumigatus; assay: Antimicrobial activity against Aspergillus fumigatus isolate 9 by CLSI M38-A2 broth microdilution method
[42] = system: Aspergillus fumigatus; assay: Antimicrobial activity against Aspergillus fumigatus isolate 17 by CLSI M38-A2 broth microdilution method; summary of the method: as §8
[43] = system: Aspergillus fumigatus; assay: Antimicrobial activity against Aspergillus fumigatus isolate 27 by CLSI M38-A2 broth microdilution method
Summary of the method: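 Reference broth microdilution per CLSI M38-A2. MIC read as absence of visible growth at 48 h. C. parapsilosis ATCC 22019 and C. krusei ATCC 6258 QC strains run in each test session.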

[44] = system: Aspergillus fumigatus; assay: Antimicrobial activity against Aspergillus fumigatus isolate 36 by CLSI M38-A2 broth microdilution method; summary of the method: as §1
[45] = system: Aspergillus fumigatus; assay: Antimicrobial activity against Aspergillus fumigatus isolate 40 by CLSI M38-A2 broth microdilution method; summary of the method: as §1

Measured: MIC

CC[C@@H]([C@H](C)O)n1ncn(-c2ccc(N3CCN(c4ccc(OC[C@@H]5CO[C@@](Cn6cncn6)(c6ccc(F)cc6F)C5)cc4)CC3)cc2)c1=O [POSACONAZOLE]
1 µg/mL: [40]
≤ 0.25 µg/mL: [6] | [30] | [33] | [34] | [35] | [36] | [38] | [39]
0.125 µg/mL: [3] | [4] | [8] | [10] | [11] | [28] | [42] | [43] | [44] | [45]
8 µg/mL: [20]
0.25 µg/mL: [7] | [9] | [13] | [14] | [21] | [22] | [25] | [26] | [41]
0.5 µg/mL: [12] | [19] | [23] | [24] | [27]
0.06 µg/mL: [1] | [2] | [15]
≤ 0.03 µg/mL: [16] | [17] | [18] | [29]
≥ 0.5 µg/mL: [5] | [31] | [32] | [37]

From ChEMBL document CHEMBL1649256, “Comparison of assessment of oxygen consumption, Etest, and CLSI M38-A2 broth microdilution methods for evaluation of the susceptibility of Aspergillus fumigatus to posaconazole” (2009)
